Laboratory results published in ChEMBL document CHEMBL3864151, “Discovery of imidazopyridazines as potent Pim-1/2 kinase inhibitors” (Bioorg Med Chem Lett, 2016).

Key:
[1] = biological target: Serine/threonine-protein kinase pim-1 (Homo sapiens, UniProt P11309); assay: Inhibition of recombinant Pim1 (unknown origin) by electrochemiluminescence assay
[2] = biological target: Serine/threonine-protein kinase pim-2 (Homo sapiens, UniProt Q9P1W9); assay: Inhibition of recombinant Pim2 (unknown origin) by electrochemiluminescence assay
Sequence of Serine/threonine-protein kinase pim-2 (Q9P1W9 whole entry): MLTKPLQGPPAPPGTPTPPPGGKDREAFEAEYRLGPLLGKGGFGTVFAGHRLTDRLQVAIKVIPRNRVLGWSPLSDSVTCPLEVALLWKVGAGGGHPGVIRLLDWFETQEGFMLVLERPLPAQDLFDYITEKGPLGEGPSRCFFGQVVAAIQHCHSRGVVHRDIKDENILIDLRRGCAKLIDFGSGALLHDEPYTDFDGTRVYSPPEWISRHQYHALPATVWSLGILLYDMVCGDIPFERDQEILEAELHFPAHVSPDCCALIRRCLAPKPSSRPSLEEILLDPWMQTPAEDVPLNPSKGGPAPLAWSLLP

[3] = biological target: Serine/threonine-protein kinase PIM (Homo sapiens, UniProt P11309+Q9P1W9+Q86V86); assay: Inhibition of Pim1/2 in human KMS-12 cells assessed as decrease in BAD phosphorylation at Ser112 by Western blot method; assay type: cell-based
[4] = Intrinsic clearance in human liver microsomes at 1 uM after 30 mins by LC-MS HRMS analysis; assay type: ADME; conditions: read-out: CLH
[5] = Intrinsic clearance in rat liver microsomes at 1 uM after 30 mins by LC-MS HRMS analysis; assay type: ADME; conditions: read-out: CLH
[6] = Oral bioavailability in Sprague-Dawley rat at 5 mg/kg; assay type: ADME, organism-based; conditions: in vivo; for bioavailability: Sprague-Dawley
Procedure, shortened: (§1)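 Male Sprague Dawley rats, 3 animals per dosing route, mean values. iv dose 2 mg/kg as a solution in DMSO; po dose 5 mg/kg in 1% Tween 80, 2% HPMC, 97% water/methanesulfonic acid pH 2.2.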

[7] = Volume of distribution at steady state in Sprague-Dawley rat at 2 mg/kg, iv; assay type: ADME, organism-based; conditions: in vivo, read-out: Vdss; procedure, shortened: as §1
[8] = Mean residence time in Sprague-Dawley rat at 2 mg/kg, iv; assay type: ADME, organism-based; conditions: in vivo; procedure, shortened: as §1
[9] = Clearance in Sprague-Dawley rat at 2 mg/kg, iv relative to liver blood flow; assay type: ADME, organism-based; conditions: in vivo; procedure, shortened: as §1
[10] = Clearance in Sprague-Dawley rat at 2 mg/kg, iv; assay type: ADME, organism-based; conditions: in vivo; for clearance: Sprague-Dawley; procedure, shortened: as §1
[11] = AUC (0 to infinity) in Sprague-Dawley rat at 5 mg/kg, po; assay type: ADME, organism-based; parameters: dose 5 mg/kg, route oral, time infinity; conditions: in vivo; for AUC(0-inf): Sprague-Dawley; procedure, shortened: as §1
[12] = biological target: Voltage-gated inwardly rectifying potassium channel KCNH2 (Homo sapiens, UniProt Q12809); assay: Inhibition of radiolabeled dofetilide binding to human ERG expressed in HEK293 cells
Sequence of Voltage-gated inwardly rectifying potassium channel KCNH2 (Q12809 whole entry): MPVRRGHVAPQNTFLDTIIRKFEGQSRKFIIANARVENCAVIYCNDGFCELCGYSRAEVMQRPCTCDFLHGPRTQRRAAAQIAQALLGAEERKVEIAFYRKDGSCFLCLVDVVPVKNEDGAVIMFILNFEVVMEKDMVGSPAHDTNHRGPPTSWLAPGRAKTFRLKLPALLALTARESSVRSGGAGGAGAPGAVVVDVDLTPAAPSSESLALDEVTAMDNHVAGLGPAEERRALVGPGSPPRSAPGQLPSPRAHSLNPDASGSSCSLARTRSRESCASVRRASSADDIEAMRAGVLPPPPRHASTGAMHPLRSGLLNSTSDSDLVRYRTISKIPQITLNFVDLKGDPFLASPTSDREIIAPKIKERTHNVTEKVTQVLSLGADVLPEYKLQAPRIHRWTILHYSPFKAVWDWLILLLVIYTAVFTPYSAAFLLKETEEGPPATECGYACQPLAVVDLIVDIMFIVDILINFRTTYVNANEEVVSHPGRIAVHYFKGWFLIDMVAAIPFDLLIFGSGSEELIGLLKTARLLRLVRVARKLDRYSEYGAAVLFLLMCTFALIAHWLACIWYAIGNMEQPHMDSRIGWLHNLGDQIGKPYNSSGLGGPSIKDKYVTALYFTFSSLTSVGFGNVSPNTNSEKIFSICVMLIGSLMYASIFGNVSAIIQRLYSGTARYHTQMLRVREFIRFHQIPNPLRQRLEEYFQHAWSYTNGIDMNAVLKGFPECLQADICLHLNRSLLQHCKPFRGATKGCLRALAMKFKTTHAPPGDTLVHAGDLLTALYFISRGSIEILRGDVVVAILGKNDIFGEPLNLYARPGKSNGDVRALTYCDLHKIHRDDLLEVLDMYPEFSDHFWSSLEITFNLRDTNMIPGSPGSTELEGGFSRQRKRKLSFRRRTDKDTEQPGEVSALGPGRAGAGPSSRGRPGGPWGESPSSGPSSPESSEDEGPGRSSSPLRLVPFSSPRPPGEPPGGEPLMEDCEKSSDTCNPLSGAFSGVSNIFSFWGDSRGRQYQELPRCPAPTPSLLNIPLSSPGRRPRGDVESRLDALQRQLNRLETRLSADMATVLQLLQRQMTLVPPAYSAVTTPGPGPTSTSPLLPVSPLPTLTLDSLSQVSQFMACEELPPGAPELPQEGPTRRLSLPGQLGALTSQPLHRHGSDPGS

Sequence of Serine/threonine-protein kinase pim-1 (P11309 whole entry): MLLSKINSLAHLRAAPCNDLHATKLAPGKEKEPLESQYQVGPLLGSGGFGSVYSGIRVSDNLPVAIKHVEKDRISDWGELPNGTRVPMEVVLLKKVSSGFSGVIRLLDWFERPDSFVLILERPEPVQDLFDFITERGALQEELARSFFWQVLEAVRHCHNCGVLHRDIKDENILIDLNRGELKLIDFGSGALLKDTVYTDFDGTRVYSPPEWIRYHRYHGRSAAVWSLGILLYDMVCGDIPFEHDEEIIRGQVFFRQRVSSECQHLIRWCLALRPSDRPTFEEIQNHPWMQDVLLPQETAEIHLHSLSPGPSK

Row | Compound | IC50 [1] | IC50 [3] | microsomal CLint at 1 µM [4] | microsomal CLint at 1 µM [5] | also measured
1 | N[C@H]1CCCN(c2ccnc(NC(=O)c3c[nH]c4ccc(-c5ccccc5F)nc34)c2)C1 | 65 nM |  |  |  | IC50 [2]: 314 nM
2 | C[C@H]1CCN(c2ccncc2Nc2ncc3ccc(-c4c(F)cccc4F)nn23)C[C@H]1N | 0.26 nM | 2982 nM | 130 µL/min/mg | > 399 µL/min/mg | 
3 | C[C@H]1[C@@H](N)CCCN1c1ccncc1Nc1ncc2ccc(-c3c(F)cccc3F)nn12 |  |  |  | 312 µL/min/mg | 
4 | C[C@@H]1[C@@H](N)CCCN1c1ccncc1Nc1ncc2ccc(-c3c(F)cccc3F)nn12 |  |  | 79 µL/min/mg | 344 µL/min/mg | 
5 | C[C@]1(N)CCCN(c2ccncc2Nc2ncc3ccc(-c4c(F)cccc4F)nn23)C1 (racemic) |  |  | 91 µL/min/mg | 311 µL/min/mg | 
6 | N[C@H]1CCCN(c2ccccc2Nc2ncc3ccc(-c4c(F)cccc4F)nn23)C1 |  | 3440 nM | 82 µL/min/mg | 63 µL/min/mg | 
7 | N[C@H]1CCCN(c2sncc2Nc2ncc3ccc(-c4c(F)cccc4F)nn23)C1 | 56 nM |  | 28 µL/min/mg | 167 µL/min/mg | IC50 [2]: 148 nM
8 | C[C@@H]1CC[C@H](N)CN1c1ccncc1Nc1ncc2ccc(-c3cccc(F)n3)nn12 |  |  | 71 µL/min/mg | 194 µL/min/mg | 
9 | Fc1cccc(F)c1-c1ccc2cnc(Nc3cnccc3N3CCCCC3)n2n1 |  |  | 399 µL/min/mg | > 399 µL/min/mg | 
10 | C[C@@H]1CCN(c2ccncc2Nc2ncc3ccc(-c4c(F)cccc4F)nn23)C[C@H]1N | 0.035 nM | 212 nM | 71 µL/min/mg | 219 µL/min/mg | IC50 [2]: 0.18 nM
11 | C[C@@H]1CC[C@H](N)CN1c1ccncc1Nc1ncc2ccc(-c3c(F)cccc3F)nn12 |  |  | 203 µL/min/mg | > 399 µL/min/mg | bioavailability [6]: 141%; Vd [7]: 21.7 L/kg; MRT [8]: 4 h; IC50 [12]: 19700 nM; clearance [10]: 91.7 mL/min/kg; AUC(0-inf) [11]: 3.3 µM·h
12 | C[C@H]1C[C@H](N)CN(c2ccncc2Nc2ncc3ccc(-c4c(F)cccc4F)nn23)C1 |  |  | 111 µL/min/mg | 347 µL/min/mg | 
13 | C[C@H]1CC[C@H](N)CN1c1ccncc1Nc1ncc2ccc(-c3c(F)cccc3F)nn12 |  |  | 80 µL/min/mg | 477 µL/min/mg | 
14 | N[C@H]1C[C@@H](F)CN(c2ccncc2Nc2ncc3ccc(-c4c(F)cccc4F)nn23)C1 | 0.78 nM | 983 nM | 51 µL/min/mg | 143 µL/min/mg | 
15 | N[C@H]1CCCN(c2ccncc2Nc2ncc3ccc(-c4c(F)cccc4F)nn23)C1 | 0.07 to 0.1 nM | 403 nM | 66 µL/min/mg | 130 µL/min/mg | F [6]: 16%; Vd [7]: 7.9 L/kg; MRT [8]: 5.6 h; CL [9]: 40%; CL [10]: 23.3 mL/min/kg; AUC [11]: 3.7 µM·h
16 | N[C@H]1CCC[C@@H](c2ccncc2Nc2ncc3ccc(-c4c(F)cccc4F)nn23)C1 (racemic) | 3.7 nM | 5120 nM | < 10 µL/min/mg | 106 µL/min/mg | 
17 | N[C@@H]1CN(c2ccncc2Nc2ncc3ccc(-c4c(F)cccc4F)nn23)CC[C@H]1F |  |  | 443 µL/min/mg | > 399 µL/min/mg | 

Further lines, with some results ahead:

Row | IC50 [1] | IC50 [3] | microsomal CLint at 1 µM [4] | microsomal CLint at 1 µM [5] | Compound | also measured
18 | 1.8 nM | 5007 nM | 100 µL/min/mg | 260 µL/min/mg | N[C@H]1CCCN(c2ccncc2Nc2ncc3ccc(-c4ccc(Cl)cc4Cl)nn23)C1 | 
19 |  |  | 18 µL/min/mg | 27 µL/min/mg | N[C@H]1CCCN(c2ccncc2Nc2ncc3ccc(Cl)nn23)C1 | 
20 |  |  | 36 µL/min/mg | 40 µL/min/mg | N[C@H]1CCCN(c2ccncc2Nc2ncc3ccc(-c4ncccc4F)nn23)C1 | bioavailability [6]: 28%; Vd [7]: 3.3 L/kg; MRT [8]: 4.1 h; CL [9]: 21%; clearance [10]: 11.7 mL/min/kg; AUC(0-inf) [11]: 7.3 µM·h
21 |  |  | 33 µL/min/mg | 91 µL/min/mg | C[C@@H]1C[C@H](N)CN(c2ccncc2Nc2ncc3ccc(-c4ncccc4F)nn23)C1 | bioavailability [6]: 60%; Vd [7]: 6.7 L/kg; MRT [8]: 4.3 h; clearance [10]: 26.7 mL/min/kg; AUC(0-inf) [11]: 3.2 µM·h
22 |  | 2668 nM | 90 µL/min/mg | 122 µL/min/mg | N[C@H]1CCCN(c2ccncc2Nc2ncc3ccc(-c4ccccc4Cl)nn23)C1 | IC50 [2]: 3.4 nM
23 | 0.23 nM | 1536 nM | 48 µL/min/mg | 120 µL/min/mg | N[C@H]1CCCN(c2ccncc2Nc2ncc3ccc(-c4ccccc4F)nn23)C1 | IC50 [2]: 1.6 nM
24 |  | > 15800 nM | 28 µL/min/mg | 110 µL/min/mg | N[C@H]1CCCN(c2ncncc2Nc2ncc3ccc(-c4c(F)cccc4F)nn23)C1 | 
25 | 2.9 nM | 4807 nM | 472 µL/min/mg | > 399 µL/min/mg | O[C@H]1CCCN(c2ccncc2Nc2ncc3ccc(-c4c(F)cccc4F)nn23)C1 | 
26 |  |  | 90 µL/min/mg | 280 µL/min/mg | N[C@@H]1CCCN(c2ccncc2Nc2ncc3ccc(-c4c(F)cccc4F)nn23)C1 | 
27 | 0.23 nM | 6599 nM | 34 µL/min/mg | 39 µL/min/mg | N[C@H]1CCCN(c2ccncc2Nc2ncc3ccc(-c4cccnc4F)nn23)C1 | 
28 |  |  | 67 µL/min/mg | 61 µL/min/mg | N[C@H]1CCCN(c2cnccc2Nc2ncc3ccc(-c4c(F)cccc4F)nn23)C1 | 
29 |  |  | 66 µL/min/mg | 185 µL/min/mg | CN[C@H]1CCCN(c2ccncc2Nc2ncc3ccc(-c4c(F)cccc4F)nn23)C1 | 
30 |  | 1760 nM | < 10 µL/min/mg | < 10 µL/min/mg | N[C@H]1CCCN(c2ccncc2Nc2ncc3ccc(-c4ccccn4)nn23)C1 | 
31 | 0.38 nM | 1761 nM | 31 µL/min/mg | 132 µL/min/mg | N[C@H]1CCCN(c2ccncc2Nc2ncc3ccc(-c4ccc(F)cc4F)nn23)C1 | IC50 [2]: 3.1 nM
32 |  | 602 nM | 27 µL/min/mg | 54 µL/min/mg | N[C@H]1CCCN(c2ccncc2Nc2ncc3ccc(-c4nccs4)nn23)C1 | IC50 [2]: 2.9 nM
33 |  |  | 15 µL/min/mg | < 14 µL/min/mg | N[C@H]1CCN(c2ccncc2Nc2ncc3ccc(-c4c(F)cccc4F)nn23)C1 | 
